Results of several laboratories.
Compare with care: the assays were run in different laboratories.
Target: Serine/threonine-protein kinase 24 (STK24, Homo sapiens, UniProt Q9Y6E0)

With `Cc1nn(C)cc1-c1nc2c(N3CCN(Cc4ccc(Cl)cc4)CC3)c(Cl)cnc2[nH]1` the remaining binding was 85% (binding, competition with immobilised ligand; 1 µM).
With `Cn1cncc1[C@@](O)(COc1ccc(C#N)cc1-c1ccc(OC(F)(F)F)cc1)c1ccc(C#N)cc1` the remaining binding was 100% (cell-free assay, competition with immobilised ligand; 1 µM).
`Cn1cc(-c2cc(F)cc(N3CCn4c(cc5c4CCCC5)C3=O)c2CO)cc(Nc2ccc(N3CCN(C4COC4)CC3)cn2)c1=O` gave an inhibition of 18% (enzyme activity, inhibitor; 0.1 µM).
`COCc1c(-c2cc3cc(C)cc(OC)c3s2)c2c(N)ncnn2c1CN1CCNC(=O)C1` has an inhibition of 90.6% (cell-free assay, competition with immobilised ligand; 1 µM).
`N#CC1(c2ccccn2)CCN(Cc2cc(C(=O)O)c(=O)n3ccccc23)CC1` has a remaining binding of 100% (cell-free assay, competition with immobilised ligand; 1 µM).
`O=c1[nH]c2ccccc2n1C1CCN(Cc2ccc(-c3[nH]c4cc5ncnc5cc4nc3-c3ccccc3)cc2)CC1` has a remaining signal of 90.7% (cell-free assay; 0.5 µM).
For `Cn1cc(-c2cccc(N3CCc4c(sc5c4CC(C)(C)C5)C3=O)c2CO)cc(Nc2ccncn2)c1=O`, the inhibition was 3% (enzyme activity, inhibitor; 1 µM).
For `CC(C)(C)c1cc(C=C(C#N)C#N)cc(Br)c1O`, the remaining activity was 96.3% (enzyme activity, inhibitor; 0.5 µM).
`COc1ncccc1-c1cnn2ccc(N3CCN(C(=O)OC(C)C)CC3)nc12` gave a remaining binding of 84% (binding, competition with immobilised ligand; 1 µM).
For `Nc1ncc(-c2nc(N3CCOCC3)nc(N3CCOCC3)n2)c(C(F)F)n1`, the remaining binding was 91% (binding, competition with immobilised ligand; 10 µM).
